{"data": "Measurements gathered from unrelated publications", "target": "Alpha-2A adrenergic receptor (ADRA2A, Homo sapiens, UniProt P08913)", "Residues used in one study (P08913 1-465)": "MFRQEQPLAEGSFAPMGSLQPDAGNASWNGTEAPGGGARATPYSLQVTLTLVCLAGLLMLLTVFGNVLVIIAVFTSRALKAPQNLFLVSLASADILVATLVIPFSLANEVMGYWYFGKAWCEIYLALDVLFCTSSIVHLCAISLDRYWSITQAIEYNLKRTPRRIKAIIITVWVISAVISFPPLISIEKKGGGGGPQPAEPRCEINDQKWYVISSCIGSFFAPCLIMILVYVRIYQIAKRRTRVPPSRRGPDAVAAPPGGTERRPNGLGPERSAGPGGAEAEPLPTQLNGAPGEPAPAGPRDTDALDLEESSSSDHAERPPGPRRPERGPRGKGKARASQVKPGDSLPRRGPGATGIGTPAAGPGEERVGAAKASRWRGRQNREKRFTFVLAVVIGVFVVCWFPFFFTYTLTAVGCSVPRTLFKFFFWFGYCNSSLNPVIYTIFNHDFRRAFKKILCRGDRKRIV", "note": "Each line is one published result; the experiments were not run side by side."}
{"Compound": "CC(C)Cn1cnc2c(N)nc3ccccc3c21", "observed": "ligand displacement", "method": "radioligand", "tested at": "10 µM", "endpoint": "inhibition", "result": "58%"}
{"Compound": "Cc1c(N2CCNCC2)nc2ccc(Br)cc2c1C(=O)NC[C@H](CCC(=O)O)c1ccccc1Cl", "observed": "ligand displacement", "tested at": "10 µM", "endpoint": "inhibition", "result": "65%"}
{"Compound": "COc1ccc(S(=O)(=O)N2CCCCC2)cc1C", "observed": "ligand displacement", "method": "radioligand", "tested at": "10 µM", "endpoint": "inhibition", "result": "< 30%"}
{"Compound": "Clc1ccc2c(C3CCN(CCc4c[nH]c5ccccc45)CC3)c[nH]c2c1", "observed": "ligand displacement", "method": "radioligand", "tested at": "10 µM", "endpoint": "inhibition", "result": "82%"}
{"Compound": "CC(C)N1CCC[C@H]1CNC(=O)c1cn(C2CCCC2)c(=O)c2c1c1ccccc1n2C", "observed": "ligand displacement", "method": "radioligand", "tested at": "10 µM", "endpoint": "inhibition", "result": "37%"}
{"Compound": "Nc1ncc(-c2nc(N3CCOCC3)nc(N3CCOCC3)n2)c(C(F)F)n1", "observed": "cell-free assay", "method": "radioligand", "tested at": "10 µM", "endpoint": "remaining signal", "result": "114%"}
{"Compound": "COCc1c(-c2cc3cc(C)cc(OC)c3s2)c2c(N)ncnn2c1CN1CCNC(=O)C1", "observed": "ligand displacement", "method": "radioligand", "tested at": "10 µM", "endpoint": "inhibition", "result": "26%"}
{"Compound": "N#CC1(c2ccccn2)CCN(Cc2cc(C(=O)O)c(=O)n3ccccc23)CC1", "observed": "cell-free assay", "tested at": "10 µM", "endpoint": "inhibition", "result": "-25.7%"}
{"Compound": "O=C(Nc1cccnn1)N1CCN([C@@H]2CCOc3cc(C(F)(F)F)ccc32)CC1", "observed": "ligand displacement", "tested at": "20 µM", "endpoint": "inhibition", "result": "7%"}
